ASAP1 inh: ASAP1 ArfGAP inhibition | inhibition, % at 16.5 µM | 360,000 compounds, 0.19% hits | Q9ULH1 | ASAP1-stimulated ARF1 GTP hydrolysis, GDP FP detection; in the data active = inhibition above about 25%;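 note: 0% = vehicle with enzyme and substrate and 100% = no enzyme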
Target sequence (Q9ULH1 325-724 limits assumed): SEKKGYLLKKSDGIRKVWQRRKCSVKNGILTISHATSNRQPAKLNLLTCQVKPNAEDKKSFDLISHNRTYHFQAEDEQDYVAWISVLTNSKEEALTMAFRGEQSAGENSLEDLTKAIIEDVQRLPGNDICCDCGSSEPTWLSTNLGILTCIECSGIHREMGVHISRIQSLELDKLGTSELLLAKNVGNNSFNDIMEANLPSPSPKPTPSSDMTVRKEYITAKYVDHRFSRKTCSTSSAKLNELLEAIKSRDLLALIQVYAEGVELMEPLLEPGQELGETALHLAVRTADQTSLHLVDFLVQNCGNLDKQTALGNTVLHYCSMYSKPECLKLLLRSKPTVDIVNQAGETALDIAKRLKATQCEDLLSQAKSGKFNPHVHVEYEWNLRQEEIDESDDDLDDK
MsrA inhibitor: inhibits bovine methionine sulfoxide reductase A; purified bovine MsrA, absorbance read-out; inhibition, % at 15.5 µM; 360,000 compounds, 0.75% hits; AID 651718;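 note: 0% = vehicle wells with enzyme and 100% = reference inhibitor wells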
Rev-erbA mod: Rev-erb alpha (human) modulation; P20393; Rev-erbα–FITC-DNA binding, fluorescence polarization, 90 min; activity, % at 10 µM; 370,000 compounds, 0.79% hits;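 active = activity above about 14%, limit read from the data; passing the limit was not always enough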;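 note: 0% = DMSO wells with 35 nM protein and 100% = DMSO wells with 750 nM protein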
sPLA2-III inh: Blocks human group III sPLA2 activity; Q9NZ20; QFRET BODIPY PC-A2 liposome hydrolysis, fluorescence; inhibition, % at 12.2 µM; 370,000 compounds, 0.56% hits;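 active = inhibition above mean plus 3 SD of compounds lying within the high and low control bounds, cut at about 19% in these data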;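 note: 0% = median of test compound wells and 100% = no enzyme DMSO wells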
bovine MsrA act: activates bovine MsrA enzyme; activation, % at 10.6 µM; purified bovine MsrA, absorbance read-out; 360,000 compounds, 0.3% hits; AID 602163; in the data active = activation above about 7.5%;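 note: 0% = vehicle and 100% = reference activator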
ARFGAP1 inh: inhibits rat ARF GTPase activating protein 1; Arfgap1-stimulated ARF1 GTP hydrolysis, GDP FP detection; inhibition, % at 16.5 µM; 360,000 compounds, 0.26% hits;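 active = inhibition above a per-plate limit, mean inhibition of low control wells plus 3 SD, cut at about 25% in these data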;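 note: 0% = DMSO wells with enzyme and 100% = wells lacking Arfgap1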
Target sequence (Q62848 1-136 limits assumed): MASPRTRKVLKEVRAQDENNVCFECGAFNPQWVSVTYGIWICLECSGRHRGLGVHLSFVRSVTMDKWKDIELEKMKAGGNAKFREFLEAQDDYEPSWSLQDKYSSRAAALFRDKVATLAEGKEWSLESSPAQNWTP
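Material: truncated rat Arfgap1 GAP domain; Incubation: compound-enzyme preincubation 20 min, reaction 120 min, detection 60 min, 25 °C; Read-out: percent inhibition of Arfgap1-stimulated GTP hydrolysis; Technique: FP, GDP Alexa 633 tracer displaced from anti-GDP antibody, 620/688 nm; Controls: No-Arfgap1 wells (100%) versus DMSO full-reaction wells (0%); Replication: single well per compound.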
MsrA conf: bovine MsrA inhibition, confirmed | purified bovine MsrA, absorbance read-out | shares compounds with MsrA inhibitor | inhibition, % at 15.5 µM | 2,300 compounds, 41% hits;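 note: coupled to thioredoxin reductase with NADPH and selenocystamine and DMSO as substrate; 0% = vehicle only and 100% = full effect of reference inhibitor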
The depositor's hits bear a star; x = not tested or not shown. Hits are enriched below; roughly 2.7% of the tested compounds scored in any of these assays. Cut-off read from the data, not from the text of the source, unless noted: active = inhibition above about 4.5%; inactive = the rest.

SMILES	ASAP1 inh	MsrA inhibitor	Rev-erbA mod	sPLA2-III inh	bovine MsrA act	ARFGAP1 inh	MsrA conf
Nc1ccc(C(=O)OCC(=O)N2c3ccccc3Sc3ccccc32)cc1[N+](=O)[O-]	-0.1	-0.9	4.2	-7.7	-0.6	2.2	x
CN(C)/C=C1\N=C(c2ccc3c(c2)OCO3)OC1=O	-2.2	6.1*	-0.3	-2.4	-5.9	-9.5	5.7*
CCCCOCCCNC(=O)C[C@H]1C[C@@]2(C(=O)OC)C(=C[C@H](C(C)(C)C)O[C@@H]2C)N(Cc2ccc(Cl)cc2Cl)C1=O	x	x	3.0	-3.3	x	x	x
Cc1cc(/C=C(/C#N)c2cccc(F)c2)c(C)n1-c1cccnc1	-4.0	25.9*	2.7	8.1	-4.1	-14.5	27.2*
N#Cc1c(-n2cccc2/C=N/O)sc2c1CCCC2	-6.0	16.2*	-1.2	-8.6	-1.8	8.9	13.6*
CCN1C(=O)N(S(=O)(=O)C(F)(F)F)[C@@H](c2ccccc2)C(C(=O)OC)=C1C	5.2	0.4	-4.9	3.0	-7.3	3.9	x
Cc1ccc(S(=O)(=O)N2CCN(C(=O)COC(=O)/C=C/c3cccc([N+](=O)[O-])c3)CC2)c(C)c1	-10.7	-0.5	-0.8	1.3	-2.1	-16.5	x
CN1CCN(c2ccc3c(c2)Oc2ccccc2CN(Cc2cn(Cc4cccc(C(F)(F)F)c4)nn2)S3(=O)=O)CC1	x	x	9.1	-11.7	x	x	x
C#CCn1c2ccccc2c2nc3ccccc3nc21	-0.6	5.5*	3.8	3.7	3.1	-1.9	1.5
Cc1ccc(NC(=O)/C(=C\C=C\c2ccccc2)NC(=O)c2ccccc2)cc1	-3.7	3.9	-2.1	0.3	-7.4	9.4	x
CN1C(=O)C2(c3ccccc31)c1c(oc3ccccc3c1=O)C(=O)N2CCO (centres undefined)	-6.7	0.0	10.6	-0.8	-1.5	1.6	x
O=C(Nc1ccc(C(=O)O)cc1)/C(=C\C=C\c1ccccc1)NC(=O)c1cccc(Br)c1	5.5	5.2*	-5.0	-24.1	-4.1	-12.6	4.6*
COC(=O)CSc1nnc2n(C3CCCCC3)c(=O)c3c4c(sc3n12)CCCC4	-3.7	-0.2	1.1	3.4	-2.8	13.9	x
COc1ccc(CC(N)c2csc(NC(=O)Nc3cc(OC)ccc3OC)n2)cc1 (centres undefined)	-3.5	0.8	5.5	18.6	-1.6	4.7	x
COCCCNc1oc(/C=C/c2ccccc2)nc1C#N	7.4	5.9*	-1.8	-0.8	-4.8	14.0	4.1
Cc1ccccc1CN1CCCCC(NC(=O)Nc2ccccc2)C1=O (centres undefined)	x	x	-1.4	2.5	x	x	x
Cc1ccc(S(=O)(=O)/N=C/c2ccc(N(C)C)cc2)cc1	7.0	6.7*	6.8	5.0	-12.2	4.5	2.1
OC(c1ccccc1)(c1ccccc1)c1cnc2ccccn12	x	x	-3.4	-1.8	x	x	x
COC(=O)[C@]12C[C@H](CC(=O)NCc3ccc(OC)c(OC)c3)C(=O)N(Cc3cccc4ccccc34)C1=C[C@H](COCc1ccccc1)O[C@@H]2C	x	x	-1.1	-11.0	x	x	x
Oc1c(Br)cc(/C=N/Nc2ccc(Cl)nn2)cc1Br	5.1	5.9*	-2.9	10.8	-6.2	-4.1	3.4
NS(=O)(=O)c1ccc(NC(=S)NNC(=O)c2ccc(Br)o2)cc1	2.3	4.9*	-2.5	11.8	2.4	12.1	2.8
O=Cc1cn(-c2ccccc2)nc1-c1ccccc1	-1.8	14.0*	2.5	0.3	0.8	-5.2	11.4*
CN(C)/C=C1\N=C(c2ccccc2)OC1=O	0.8	8.9*	-0.2	5.2	-11.0	-2.8	6.0*
CC(=O)OCC(=O)[C@@]1(O)CC[C@H]2[C@@H]3CCC4=CC(=O)C=C[C@]4(C)[C@H]3C(=O)C[C@@]21C	13.5	-0.3	2.2	-4.6	-1.2	-6.3	x
CC1CN(c2nc3ccccc3nc2NS(=O)(=O)c2ccccc2)CC(C)O1 (centres undefined)	-9.2	0.4	-4.3	-7.0	-3.7	3.1	x
SMILES	ASAP1 inh	MsrA inhibitor	Rev-erbA mod	sPLA2-III inh	bovine MsrA act	ARFGAP1 inh	MsrA conf
COc1cc(/C=C/C(=O)c2c(O)ccc3c(C)cc(=O)oc23)ccc1O	-12.8	6.9*	0.8	-6.4	-7.8	-3.7	6.1*
Nc1ccc(C(=O)N/N=C/c2sc(N3CCOCC3)nc2-c2ccccc2)cc1	17.4	7.4*	-5.6	8.5	-3.0	-0.5	3.7
Cc1c(NC(=O)C2CCCN(S(=O)(=O)c3cccc4ccccc34)C2)c(=O)n(-c2ccccc2)n1C (centres undefined)	x	x	-0.3	-1.2	x	x	x
Cc1cc(NS(=O)(=O)c2ccc(NC(=O)/C=C/c3ccco3)cc2)nc(C)n1	-5.4	6.7*	-6.4	-4.3	-9.6	3.0	4.8*
COCCCN1C(=O)[C@H](CC(=O)NCc2cccc3ccccc23)[C@]2(C(=O)OC)CCCCC=C12	x	x	6.8	-15.3	x	x	x
O=C(N/N=C/c1ccc([N+](=O)[O-])cc1)c1[nH]ncc1Br	2.7	4.9*	0.9	4.3	-11.3	7.3	3.4
Cc1noc(NS(=O)(=O)c2ccc(NC(=O)c3cnc4scc(C)n4c3=O)cc2)c1C	-2.1	5.8*	1.0	0.6	-3.0	0.9	6.2*
Cc1ccc(S(=O)(=O)NCCN=Cc2ccc(N(C)C)cc2)cc1	-18.3	4.9*	6.8	-1.8	-5.9	17.8	4.3
CCOc1ccc(CCNC(=O)CS(=O)(=O)Cc2nc(-c3ccc(OC)cc3)oc2C)cc1	-13.1	-1.2	2.8	-0.7	-7.5	9.7	x
N#Cc1c(C(F)(F)F)cc(-c2ccc(Cl)c(Cl)c2)nc1SCCN1CCOCC1	x	x	3.4	x	-11.1	x	x
Cc1cc2nc(-c3ccc(SCc4ccc(C(=O)O)cc4)nc3)[nH]c2cc1C	6.1	5.5*	-4.3	1.7	-1.9	3.4	4.0
Cc1c(C(=O)N/N=C/c2ccc(O)cc2)sc(=S)n1C	14.8	5.8*	15.1	6.2	-6.3	23.8	4.8*
O=C(/C=C/c1cccs1)Nc1ccc(S(=O)(=O)Nc2ncccn2)cc1	-11.3	4.7*	-2.4	-0.4	-6.7	-6.7	4.5
O=C(N/N=C/c1cccn1-c1ccc(O)cc1)c1cccc2ccccc12	9.3	5.2*	-0.8	-16.3	0.3	6.9	2.7
C/C(=N\Nc1ccc(C(=O)O)cc1)c1ccc(Br)cc1	-4.0	4.8*	-6.6	-15.1	-4.5	-15.3	6.4*
O=Cc1cn(-c2ccccc2)nc1-c1ccncc1	9.2	6.0*	-0.2	6.9	-0.8	-5.7	2.2
Cc1ccc(S(=O)(=O)N2CCN(C(=O)c3cccn3C)CC2)cc1	x	x	3.0	2.0	x	x	x
COc1ccc(-c2cc(C(F)(F)F)nc(SCC(=O)N(C)Cc3cn(C)nc3C)n2)cc1OC	-17.6	6.0*	0.5	3.4	-7.8	-4.6	3.9
COc1ccc(C(=O)/C=C/c2ccsc2)cc1CSCC(=O)O	2.3	4.7*	2.8	1.9	-6.0	-3.5	4.0
Cc1ncc(CO)c(CNc2ccc(-c3nc4ccccc4[nH]3)cc2)c1O	-5.3	6.4*	-2.9	-1.6	-5.5	11.2	5.2*
COc1cc(/C=N/Nc2nc3c(c(=O)n(C)c(=O)n3C)n2Cc2ccccc2)ccc1OC(=O)c1ccco1	6.4	5.4*	-1.7	11.5	-9.2	10.2	3.7
COC(=O)C1CN(Cc2ccccc2)CCS(=O)(=O)N1Cc1cn(Cc2cccc(Cl)c2)nn1 (centres undefined)	x	x	1.2	-1.6	x	x	x
Cc1ccc(-n2c(COc3ccccc3)n[nH]c2=S)cc1	7.3	-0.4	-5.7	4.5	-2.5	-3.6	x
COC(=O)c1cc2c(c3c4cc(F)ccc4n(S(=O)(=O)c4ccc(C)cc4)c13)C(=O)N(Cc1ccc(N(C)C)cc1)C2	-9.3	0.2	2.4	6.9	x	-3.5	x
CS(=O)(=O)c1ccc(-c2nnc(NC(=O)c3ccc(S(=O)(=O)N4CCCC4)cc3)o2)cc1	-0.3	5.1*	0.1	-3.6	-2.1	-2.0	4.5
